Published values gathered from unrelated publications.
Each line is one published result; the experiments were not run side by side.
Target: Serine/threonine-protein kinase SIK2 (SIK2, Homo sapiens, UniProt Q9H0K1)

Compound	test	setting	remaining binding
Cc1cnn2ncc(-c3ccnc(N(C)C)n3)c2c1	binding	1 µM	100%
COc1ccc2c(c1)O[C@@H](c1ccc(OC)c(OC)c1)C[C@H]2NC(=O)C1(c2ccc3c(c2)OC(F)(F)O3)CC1	cell-free assay, competition with immobilised ligand	1 µM	95%
CN(C)c1ncc(F)c(-c2cnn3ncccc23)n1	binding	1 µM	100%
CC(C)CC(=O)N1CCc2nc(-c3ccc(Br)cc3)nc(N(C)Cc3ccccc3)c2C1	cell-free assay, competition with immobilised ligand	0.1 µM	100%
CNC(=O)[C@@H]1CC[C@@H](n2c(-c3ccc4cnccc4c3)nc3ccc(C(=O)NCc4cccc(C(N)=O)c4)cc32)C1	binding, competition with immobilised ligand	1 µM	97%
CNC(=O)c1ccc(Nc2ncc(C(F)(F)F)c(NCc3nccnc3N(C)S(C)(=O)=O)n2)cc1	cell-free assay, competition with immobilised ligand	0.1 µM	100%
N[C@@H]1CCN(c2nccc(-c3cnn4ncccc34)n2)C1	binding	1 µM	100%
COc1ncc2cc3ccccc3nc2c1C#N	cell-free assay, competition with immobilised ligand	5 µM	94%
O=C(NCCCN1CCOCC1)c1ccc(Nc2nccc(-c3cc4ccccc4s3)n2)cc1	binding, competition with immobilised ligand	1 µM	51%
COc1cc(-c2cn(C3CCc4c(F)cccc4N(CC(F)(F)F)C3=O)nn2)ccc1-n1cnc(C)c1 (stereo not shown)	cell-free assay, competition with immobilised ligand	1 µM	100%
COc1ccnn2ncc(-c3ccnc(N(C)C)n3)c12	binding	1 µM	92%
COc1cnc(Nc2cccc(S(N)(=O)=O)c2)nc1N1CCN(c2ccccc2)C(=O)C1	binding, competition with immobilised ligand	1 µM	92%
O=C(NCCCN1CCOCC1)c1ccc(Nc2ncc(Cl)c(-c3ccc(Cl)s3)n2)cc1	binding, competition with immobilised ligand	1 µM	37%
FC(F)(F)Oc1cccc(-c2cnc3ccc(-c4ccncc4)nn23)c1	binding, competition with immobilised ligand	5 µM	52%
CCN1CCN(Cc2ccc(C(=O)Nc3ccc(C)c(Oc4ccc5c(c4)CC(=O)N5)c3)cc2C(F)(F)F)CC1	binding, competition with immobilised ligand	1 µM	80%
c1cnn2ncc(-c3ccnc(N4CCC45COC5)n3)c2c1	binding	1 µM	96%
CN1CCN(c2cnc3c(C4CCN(C(=O)c5ccc(OC(F)(F)F)cc5N)CC4)ncnc3c2)CC1	cell-free assay, competition with immobilised ligand	1 µM	100%
O=C(NCC1CCOCC1)c1n[nH]cc1NC(=O)c1c(F)cccc1F	binding, competition with immobilised ligand	1 µM	83%
N#Cc1ccc(Nc2ccc3[nH]c(=O)[nH]c3c2)c(Cl)c1	cell-free assay, competition with immobilised ligand	1 µM	100%
O=C(c1ccc(Nc2ncc(Cl)c(-c3cc4ccccc4s3)n2)cc1)N1CCC(N2CCCC2)CC1	binding, competition with immobilised ligand	1 µM	27%
O=S(=O)(NC1CCC(c2cc(F)ccc2F)(S(=O)(=O)c2ccc(Cl)cc2)CC1)C(F)(F)F (stereo not shown)	cell-free assay, competition with immobilised ligand	1 µM	100%
CC1CCCN1c1nccc(-c2cnn3ncccc23)n1 (stereo not shown)	binding	1 µM	90%
